Shown are actives, neighbours in structure and some others; about 29% of the full set was active somewhere.
E coli WT exp = blocks growth of wild type E. coli BW25113; OD600 absorbance; growth inhibition, % at 100 µM; 98,000 compounds, 0.15% hits;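 active = growth inhibition above about 50% at one test dose, limit read from the data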;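 note: growth measured after 20 h incubation at 37 °C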
CYP2C9 activ = CYP2C9 (human) activation; recombinant CYP2C9, luciferin-H conversion, luminescence; hits give high values; factor 1 = untreated enzyme, 0 = blocked; activation factor at 5 µM; 96,000 compounds, 1.4% hits; P11712;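 active = activation factor of 2 or more for CYP2C9 at a 5 µM dose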
CYP2C9 inhib = blocks human cytochrome P450 2C9; inhibition, % at 5 µM; 96,000 compounds, 20% hits; P11712; AID 777; CYP2C9 Supersomes, luciferin-H conversion, luminescence;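 active = blocking of liver enzyme CYP2C9 beyond about 50% at 5 µM, limit read from the data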
Ecoli tolC = growth inhibitors of E. coli BW25113 tolC mutant | 65,000 compounds, 2.2% hits | growth inhibition, % at 10 µM (by protocol) | AID 573 | OD615;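 active = growth inhibition at or above a cutoff equal to the mean over every tested compound plus 3 SD, cut at about 60% in these data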;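 note: growth measured after 20 h incubation at 37 °C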
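Doses: one dose of 10 µM final / Material: E. coli BW25113 ΔtolC::kan, tolC deletion mutant strain / Buffer or medium: LB with kanamycin 50 µg/mL / Evaluation: percent growth inhibition / Detection: optical density read at 615 nm / Incubation: 37 °C, 20 h exposure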
CYP2C19 inhib = inhibitors of human CYP2C19 | inhibition, % at 5 µM | P33261 | CYP2C19 Supersomes, luciferin-H EGE luminescence, 30 min | 96,000 compounds, 21% hits;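 active = CYP2C19 inhibition above a set limit at 5 µM in the primary screen, cut at about 50% in these data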
Target sequence (P33261 whole entry, looked up): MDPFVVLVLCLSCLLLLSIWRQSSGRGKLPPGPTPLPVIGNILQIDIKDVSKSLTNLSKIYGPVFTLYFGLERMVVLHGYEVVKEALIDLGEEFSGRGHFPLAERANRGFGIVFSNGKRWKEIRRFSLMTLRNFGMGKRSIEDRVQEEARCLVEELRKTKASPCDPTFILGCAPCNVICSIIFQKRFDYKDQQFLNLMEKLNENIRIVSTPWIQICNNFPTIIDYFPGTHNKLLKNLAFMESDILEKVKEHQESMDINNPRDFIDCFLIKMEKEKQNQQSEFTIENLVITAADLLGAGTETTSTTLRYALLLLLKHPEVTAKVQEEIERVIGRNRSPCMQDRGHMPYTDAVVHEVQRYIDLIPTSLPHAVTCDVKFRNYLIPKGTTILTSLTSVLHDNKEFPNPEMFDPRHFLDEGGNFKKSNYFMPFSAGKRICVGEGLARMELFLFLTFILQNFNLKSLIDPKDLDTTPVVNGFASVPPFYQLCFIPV
CYP2C19 activ = increases human CYP2C19 enzyme activity; activation factor at 5 µM; 96,000 tested, under 10 active; recombinant CYP2C19, luciferin-H EGE luminescence; hits give high values; 0 = fully inhibited enzyme, 1 = untreated enzyme;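 active = activation factor of at least 2 at 5 µM in the primary screen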
Large screens that a line does not name were inactive.

Cc1cc2ncn(-c3ncnc4sc5c(c34)CCC(C)C5)c2cc1C (stereo unspecified)	CYP2C19 inhib 80.1 (no result: Ecoli tolC)
O=C(CSCc1ccccc1Cl)NN1C(=O)c2ccccc2C1=O	CYP2C9 inhib 51 (no result: Ecoli tolC)
CCOC(=O)c1c(C)cc(C)n2c1nc1ccccc12	none (no result: Ecoli tolC)
Cc1occc1C(=O)Nc1ccc2c(c1)OCCO2	CYP2C19 inhib 81
O=C(CN1CCN(CC(=O)Nc2ccccc2C(F)(F)F)CC1)Nc1ccccc1F	CYP2C19 inhib 85
CCC(=O)c1ccc(OCCN2CCOCC2)cc1	none
CCOc1ccccc1C(=O)NCC(=O)OCC(=O)c1ccc2c(c1)OCCO2	none
COc1ccccc1N1CCN(C(=O)CSc2ccc3c(C)cc(C)nc3n2)CC1	none (no result: CYP2C9 activ, CYP2C9 inhib, CYP2C19 inhib, CYP2C19 activ)
COc1ccc(C2=Nn3c(nnc3-c3ccco3)SC2)cc1	CYP2C9 inhib 64, CYP2C19 inhib 56 (no result: Ecoli tolC)
CCCNC(=O)c1cc(OC)c(OC)cc1[N+](=O)[O-]	none (no result: Ecoli tolC)
CCOC(=O)c1nnn(CC(=O)Nc2cccc(OC)c2)c1C(=O)OCC	CYP2C9 inhib 59
O=C(NC1CCS(=O)(=O)C1)OC1CCCCC1 (stereo unspecified)	none (no result: CYP2C9 activ, CYP2C9 inhib, Ecoli tolC, CYP2C19 inhib, CYP2C19 activ)
Cc1cccc(OCCCCc2c(C)n[nH]c2C)c1C	CYP2C9 inhib 74.1, Ecoli tolC 100.0, CYP2C19 inhib 87.9
O=C(CSc1nnc(SCc2ccc(Cl)cc2)s1)N1CCN(C(=O)c2ccco2)CC1	CYP2C9 inhib 55
N#Cc1c(N)nc(SCc2ccncc2)c(C#N)c1-c1cccs1	CYP2C9 inhib 84, CYP2C19 inhib 58
CCc1ccc(/C(C)=N\Nc2ccc([N+](=O)[O-])cc2)cc1	none (no result: Ecoli tolC)
CCC(=O)Nc1nc2cc(OC)ccc2s1	none
Cc1ccc(-c2noc(CCC(=O)N3CCN(c4cccc(C(F)(F)F)c4)CC3)n2)cc1	CYP2C9 inhib 93, Ecoli tolC 64, CYP2C19 inhib 77
OC12CCCCC1C(c1ccc3c(c1)OCO3)N(Cc1ccc(F)cc1)CC2 (stereo unspecified)	CYP2C19 inhib 72.0
CCCCN(CCCC)S(=O)(=O)c1ccc(NS(=O)(=O)c2ccc(NC(C)=O)cc2)cc1	CYP2C9 inhib 84 (no result: Ecoli tolC)
O=C(/C=C/Nc1ccccc1)c1ccccc1	CYP2C19 inhib 55 (no result: Ecoli tolC)
Cn1c(=O)oc2cc(S(=O)(=O)NCCC(=O)NCCc3ccccc3)ccc21	CYP2C19 inhib 71.8
COc1ccccc1C1NC(c2ccccc2OC)C(C)C(=O)C1C (stereo unspecified)	CYP2C9 inhib 67, CYP2C19 inhib 100 (no result: Ecoli tolC)
Cc1cc(=O)oc2cc(OCC(=O)N3CCCc4ccccc43)ccc12	CYP2C9 inhib 75
CC(NC(=O)C1CCCN(S(=O)(=O)c2cnc[nH]2)C1)c1ccccc1 (stereo unspecified)	CYP2C9 inhib 74, CYP2C19 inhib 70
CC1Cc2ccccc2N1C(=O)CSc1ccccc1 (stereo unspecified)	CYP2C19 inhib 96 (no result: Ecoli tolC)
COCCCn1c(SCC(=O)Nc2ccc(C(=O)OC)cc2)nc2ccccc2c1=O	CYP2C9 inhib 88, CYP2C19 inhib 78
O=C(NCc1cccnc1)c1nnc(Cc2ccc(F)cc2)o1	CYP2C19 inhib 78
C=CCn1c(COc2ccccc2)nnc1SCC(=O)Nc1ccc2c(c1)OCCO2	none
Cn1c(=O)c2c(nc(OCC3COC(C)(C)O3)n2Cc2ccccc2F)n(C)c1=O (stereo unspecified)	none
Cc1c(C(=O)OC2CCCC2C)[nH]c2c1C(=O)CCC2 (stereo unspecified)	CYP2C9 inhib 54, Ecoli tolC 84
Cc1sc2ncn(CCC(=O)O)c(=O)c2c1C	CYP2C9 activ 3.2
Cc1ccc(NC(=O)NC2CCCN2S(=O)(=O)c2ccc(Cl)cc2)cc1 (stereo unspecified)	CYP2C9 inhib 87, CYP2C19 inhib 73 (no result: Ecoli tolC)
CCOC(=O)C1=C(c2ccccc2)NC(SCC(=O)Nc2cccc(C)c2)=C(C#N)C1c1ccco1 (stereo unspecified)	CYP2C9 inhib 92, CYP2C19 inhib 60
CCOC(=O)c1cccc(NC(=O)CSc2nnc(-c3ccncc3)n2CCCOC)c1	CYP2C9 inhib 63.7, CYP2C19 inhib 50.3
O=C(O)COc1ccccc1O	none
Cc1ccc(CSc2nnc(-c3ccccn3)n2C)cc1	none
O=C1CC(c2cccc(Cl)c2)C(n2cncn2)C(=O)C1C1NCCc2ccccc21 (stereo unspecified)	none (no result: Ecoli tolC)
COc1ccc(C)cc1-n1c(N)c(C#N)c(C#N)c1-c1ccc(OC)c(OC)c1OC	CYP2C9 inhib 50
Cc1ccc(N(C(=O)Cn2nnc(-c3ccc(F)cc3)n2)C(CC(C)C)C(=O)NCC2CCCO2)cc1 (stereo unspecified)	none (no result: Ecoli tolC)
CCCC(=O)NC(c1ccco1)c1cc(Cl)c2cccnc2c1O (stereo unspecified)	none
CCOC(=O)c1c(C)[nH]c(C(=O)C(C)OC(=O)c2oc3ccccc3c2COC)c1C (stereo unspecified)	none (no result: Ecoli tolC)
CC1CC(C)CN(C(=O)c2ccc3c(=O)n(Cc4ccc5c(c4)OCO5)c(=S)[nH]c3c2)C1 (stereo unspecified)	none (no result: Ecoli tolC)
CCOc1ccccc1-n1c(COc2ccc(C)cc2)nnc1SCC(N)=O	none
COC(=O)C1=CN(C(C)C)C=C(C(=O)OC)C1c1cccc(OC)c1	none
CC(C)COC(=O)N(C)c1ccc(C(O)(C(F)(F)F)C(F)(F)F)cc1	none
CCNc1oc(COc2ccccc2F)nc1C#N	CYP2C19 inhib 96
CCOC(=O)C1CCCN(C(=O)Cn2cccc2C(=O)c2ccccc2)C1 (stereo unspecified)	none
Cc1n[nH]c(C)c1S(=O)(=O)N1CCCC(C(=O)NC2CCCCC2)C1 (stereo unspecified)	none (no result: E coli WT exp, CYP2C9 activ, CYP2C9 inhib, CYP2C19 inhib, CYP2C19 activ)
O=C(CC1SC(=Nc2ccccc2)N(CCCO)C1=O)Nc1ccc(Cl)cc1 (stereo unspecified)	CYP2C9 inhib 88.2, CYP2C19 inhib 73.0
Cc1nc(N2CCN(C(=O)c3ccc(Cl)cc3)CC2)c(C#N)c2c1COC(C)(C)C2	CYP2C9 inhib 50.3, CYP2C19 inhib 82.8
CCc1c(C)c(C#N)c2nc3ccccc3n2c1N1CCN(c2cc(C)ccn2)CC1	CYP2C9 inhib 67.4 (no result: Ecoli tolC)
O=C(CC1(O)C(=O)N(Cc2ccccc2)c2ccccc21)c1ccc2c(c1)OCO2 (stereo unspecified)	none (no result: Ecoli tolC)
Cc1[nH]c2ccccc2c1C(=O)COC(=O)C1CCC(=O)N1 (stereo unspecified)	none
Cn1c(-c2ccc3c(c2)OCO3)cnc1NCc1ccccc1	none
CCCCN(C(=O)Nc1ccc(OCC)cc1)C1CCN(C(C)=O)CC1	none (no result: Ecoli tolC)
COc1ccccc1Nc1nc(-c2sc(NC(=O)C(C)(C)C)nc2C)cs1	none (no result: Ecoli tolC)
COC(=O)CCC(=O)Nc1ccc(OC)cc1	none
FC(F)C(F)(F)C(F)(F)C(F)(F)c1cc(-c2ccccc2)n[nH]1	CYP2C9 inhib 76, CYP2C19 inhib 85
O=C(CN(Cc1cccs1)C(=O)CNS(=O)(=O)c1ccc(F)cc1)NCc1ccco1	CYP2C19 inhib 58
O=c1c2ccccc2nc(-c2ccccc2)n1Cc1ccc(Cl)cc1	CYP2C9 inhib 81.8, CYP2C19 inhib 76.6 (no result: Ecoli tolC)
Cc1nnc(SCC(=O)Nc2sc3c(c2C#N)CCCC3)[nH]c1=O	CYP2C9 inhib 79
O=C(c1cc2c(s1)-c1ccccc1S(=O)(=O)C2)N1CCN(Cc2ccccc2)CC1	none (no result: Ecoli tolC)
O=C(NCc1ccco1)c1cnc2sccn2c1=O	none (no result: Ecoli tolC)
Nn1c(SCC(=O)Nc2ccc(S(=O)(=O)N3CCCC3)cc2)nnc1C(F)(F)F	none
CCOc1ccccc1N1CCN(S(=O)(=O)c2ccc(F)c(F)c2)CC1	none
Cc1cc(C)c2[nH]c(=O)c(CN(CC3CCCO3)S(=O)(=O)c3ccc4c(c3)OCCO4)cc2c1 (stereo unspecified)	CYP2C9 inhib 92, CYP2C19 inhib 78
CCn1c(SCc2nc3ccccc3s2)nnc1-c1cccs1	CYP2C9 inhib 54.1, CYP2C19 inhib 98.5

Compound activity: PubChem, several laboratories
